In the library only some 3.7% were active in any assay of this set; here they are far more common.
TAAR1 agonist: agonists of human TAAR1. activation, % at 3 µM. actives 0.99% (n = 360,000). AID 624467. CHO RD-HGA16 TAAR1, Fluo-8 calcium fluorescence; vehicle wells 0%, saturating PEA agonist 100%. Q96RJ0;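 active means activation above the mean activation of all test compounds in the run plus 3 SD, cut at about 38% in these data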
Target sequence (Q96RJ0 whole entry, looked up): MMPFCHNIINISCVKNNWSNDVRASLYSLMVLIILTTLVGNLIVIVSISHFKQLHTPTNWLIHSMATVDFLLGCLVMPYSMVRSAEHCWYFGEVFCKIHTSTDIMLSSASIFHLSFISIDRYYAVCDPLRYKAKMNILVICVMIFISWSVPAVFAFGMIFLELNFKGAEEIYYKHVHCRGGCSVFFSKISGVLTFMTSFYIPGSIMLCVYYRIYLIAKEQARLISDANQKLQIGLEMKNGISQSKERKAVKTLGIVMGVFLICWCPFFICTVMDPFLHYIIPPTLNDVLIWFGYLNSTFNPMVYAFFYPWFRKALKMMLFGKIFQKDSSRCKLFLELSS
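System: CHO-derived RD-HGA16 cells with stable Gα16 and human TAAR1 / Times: 17-24 h plating, Fluo-8 75 min 37 °C, 30 min RT / Technique: calcium-sensitive Fluo-8 signal, excitation 470-495, emission 515-575 nm / Measure: % activation relative to PEA EC100 response / Benchmarks: DMSO and PEA EC100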
NS3 helicase inh: inhibitors of Hepatitis C virus NS3 helicase | NS3 helicase DNA unwinding, Cy5 molecular beacon fluorescence | actives 0.56% (n = 290,000) | inhibition, % at 10.9 µM;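 active means inhibition above the mean of all tested compounds plus 3 SD, set per campaign, cut at about 35% in these data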;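 further: 0% = DMSO wells and 100% = thioflavine S control wells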
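test system = hepatitis C virus NS3 helicase domain fragment enzyme | reagent = annealed dual-labelled DNA beacon duplex, ATP-started | times = 1 h at 25 °C | detection = Cy5 fluorescence, 0 and 60 min reads | read-out basis = percent inhibition from t60/t0 fluorescence ratio | control set = DMSO and thioflavine S | replication = one well per compound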
HCV core dimer: HCV core protein dimerization inhibition. actives 0.33% (n = 300,000). inhibition, % at 5 µM. TR-FRET GST/Flag-core106 dimerization, 1536-well;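 active means inhibition above the mean of all tested compounds plus 3 SD, set per screening campaign, cut at about 45% in these data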
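test system = GST/Flag-tagged HCV core106 proteins | probe or stimulus = Eu donor and XL665 acceptor anti-tag antibodies | times = compound-protein-antibody incubation 4 h at 22.5 °C | signal = TR-FRET, excitation 340 nm, emission 617 and 671 nm | measure = percent inhibition of core106 dimerization signal | controls = wells lacking GST-core106 and wells with excess unlabelled core106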
rCAG binder: r(CAG) repeat RNA binding. AID 651821. TO-PRO-1 dye displacement fluorescence. actives 1.3% (n = 370,000). inhibition, % at 3 µM;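 active means inhibition above the plate cutoff, the mean of all test compounds on that plate plus 3 SD, cut at about 35% in these data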;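 further: 0% = DMSO alone and 100% = 100 µM mitoxantrone as full dye displacement; higher means more dye released from RNA so lower well fluorescence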
TAAR1 antag: antagonists of human TAAR1. inhibition, % at 3 µM. CHO RD-HGA16 TAAR1, Fluo-8 calcium fluorescence, antagonist. Q96RJ0. AID 624466. actives 1.5% (n = 360,000);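 active means inhibition above a per-plate cutoff, the mean inhibition of test compounds on that plate plus 3 SD, cut at about 49% in these data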;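 further: 0% = DMSO plus EC80 beta-PEA response and 100% = DMSO alone without agonist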
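System: RD-HGA16 CHO cells with stable hTAAR1 and Gα16 | Probe or stimulus: EC80 β-phenethylamine stimulus | Dosing: 3 µM, single point | Times: Dye loading 75 min at 37 °C, then 30 min room temperature | Measured by: Fluo-8 calcium-sensitive fluorescence | Read-out basis: % inhibition of agonist calcium response | Replicates: n of 1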
TAAR1 nonsel count: nonselective antagonist in TAAR1 antagonist counter-screen; inhibition, % at 3 µM; counterscreen cell line, calcium fluorescence, antagonist mode; shares compounds with TAAR1 antag; actives 77% (n = 2,400); AID 651780; in the data active means inhibition above about 22%;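 further: CHO-Ga16 host cells stimulated with ATP at an EC80 level; 0% = agonist EC80 plus vehicle and 100% = vehicle without agonist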
TAAR1 antag conf: confirmation of human TAAR1 antagonists. shares compounds with TAAR1 antag. TAAR1-expressing cells, fluorescence antagonist read-out. inhibition, % at 3 µM. actives 40% (n = 2,400). AID 651785; in the data active means inhibition above about 49%;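 further: CHO-Ga16 host cells challenged with agonist PEA near its EC80; 0% = agonist at EC80 plus vehicle and 100% = vehicle with no agonist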
Ga16 nonsel ag: nonselective Ga16 agonism, counter-screen. shares compounds with TAAR1 antag. Ga16-expressing cells, calcium fluorescence, agonist counterscreen. activation, % at 3 µM. AID 651953. actives 18% (n = 2,400); in the data active means activation above about 12%;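 further: 0% = vehicle wells and 100% = saturating stimulus response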
TAAR1 ag count: TAAR1 agonism, antagonist counter-screen; shares compounds with TAAR1 antag; hTAAR1 cell line, fluorescence activation, agonist mode; activation, % at 3 µM; actives 2% (n = 2,400); in the data active means activation above about 37%;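 further: CHO cells stably expressing TAAR1 with calcium dye readout; 0% = DMSO vehicle and 100% = full agonist response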
rCAG binder conf: r(CAG) RNA repeat binding, confirmation; shares compounds with rCAG binder; TO-PRO-1 dye displacement fluorescence; inhibition, % at 3 µM; actives 70% (n = 4,300); AID 652065;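 active means inhibition above a per-plate cutoff, the mean inhibition of sample wells plus 3 SD, cut at about 35% in these data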;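 further: loss of TO-PRO-1 fluorescence as compound displaces dye from 1x1 AA loop RNA; 0% = DMSO only wells and 100% = 100 µM mitoxantrone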
DNA CAG counter: DNA CAG dye complex inhibition counter-screen | inhibition, % at 3 µM | shares compounds with rCAG binder | actives 94% (n = 4,300) | AID 652068 | d(CAG) DNA oligo TO-PRO-1 dye displacement, fluorescence;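 active means inhibition above its plate's cutoff, the mean test-well inhibition plus 3 SD, cut at about 4.8% in these data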;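 further: 0% = DNA dye mix with DMSO and 100% = 100 µM mitoxantrone; hits displace the dye from DNA and so lower well fluorescence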
DNA CAG DR: DNA CAG dye complex inhibition, dose response counter-screen. AID 686960. DNA CAG/GTC duplex TO-PRO-1 dye displacement fluorescence. IC50, µM. actives 20% (n = 250). shares compounds with rCAG binder; in the data active means IC50 below about 10 µM
* marks the source's active call; other numbers are inactive results.

What do the screens show for `COc1cc(C#Cc2c(-c3cncn3C)n(C)c3ccc(-c4cnc(OC)nc4)cc23)cc(OC)c1`?
TAAR1 agonist: 8; rCAG binder: 74*; TAAR1 antag: 73*; TAAR1 nonsel count: 35*; TAAR1 antag conf: 52*; Ga16 nonsel ag: 5; TAAR1 ag count: 0; rCAG binder conf: 15; DNA CAG counter: 10*

Results for COc1ccc(S(=O)(=O)Nc2ccccc2C(=O)Nc2nc(-c3ccc(F)cc3)cs2)cc1OC ?
TAAR1 agonist: 9; NS3 helicase inh: -16; HCV core dimer: 23; rCAG binder: 87*; TAAR1 antag: 90*; TAAR1 nonsel count: 52*; TAAR1 antag conf: 61*; Ga16 nonsel ag: 9; TAAR1 ag count: 4; rCAG binder conf: 89*; DNA CAG counter: 71*

What do the screens show for `Cc1ccc2c(c1)N(CCCC(=O)N(C)Cc1ccccc1F)C(=O)CO2`?
rCAG binder: -1

Results for Cc1nn(CCc2nn[nH]n2)c2nc(-c3ccc(Br)cc3)cc(C(F)(F)F)c12 ?
TAAR1 agonist: 2; NS3 helicase inh: 4; HCV core dimer: 21; rCAG binder: 44*; TAAR1 antag: 71*; TAAR1 nonsel count: 16; TAAR1 antag conf: 33; Ga16 nonsel ag: 2; TAAR1 ag count: -4; rCAG binder conf: 71*; DNA CAG counter: 25*; DNA CAG DR: inactive

How did COC(=O)[C@H](C)NC(=O)C(Cc1ccc2c(c1)OCO2)NC(C)=O (stereo partly drawn) do in these assays?
rCAG binder: 2

Results for O=C(NCCc1cccc(F)c1)c1cc2ccccn2n1 ?
rCAG binder: 0

How did COC(=O)[C@H](C(C)C)N1Cc2nnn(CC3CCCCC3)c2-c2ccccc2S1(=O)=O do in these assays?
rCAG binder: -2

What do the screens show for `Cc1noc(NS(=O)(=O)c2ccc(NC(=O)c3cccc(S(=O)(=O)Nc4ccccc4F)c3)cc2)c1C`?
TAAR1 agonist: -3; rCAG binder: 35*; TAAR1 antag: 100*; TAAR1 nonsel count: 2; TAAR1 antag conf: 1; Ga16 nonsel ag: 4; TAAR1 ag count: 3; rCAG binder conf: 27; DNA CAG counter: 7.8*

What do the screens show for `Cc1ccc(S(=O)(=O)N2[C@@H](c3ccc(Br)cc3)C(C(=O)O)=CC[C@H]2c2ccc(Cl)cc2)cc1`?
TAAR1 agonist: 4; rCAG binder: 83*; TAAR1 antag: 68*; TAAR1 nonsel count: 18; TAAR1 antag conf: 51*; Ga16 nonsel ag: 2; TAAR1 ag count: 4; rCAG binder conf: 82*; DNA CAG counter: 53*

What do the screens show for `CCOc1cc(-c2cc(-c3ccc(C)cc3)nc(N)c2C#N)ccc1O`?
TAAR1 agonist: 7; NS3 helicase inh: -17; HCV core dimer: -4; rCAG binder: 11; TAAR1 antag: -4

Results for CCOc1ccc(C=NNC(=O)c2cc(-c3ccc(Cl)cc3)n[nH]2)cc1 ?
rCAG binder: 10

Results for CC(=O)c1c(COC(=O)c2ccncc2)nc2ccccc2[n+]1[O-] ?
TAAR1 agonist: 6; NS3 helicase inh: 1; HCV core dimer: 30; rCAG binder: 10; TAAR1 antag: -20

How did Cc1ccc(Sc2ncccc2C(=O)NCc2cc([N+](=O)[O-])ccc2O)cc1C do in these assays?
TAAR1 agonist: 20; NS3 helicase inh: -6; rCAG binder: 35*; TAAR1 antag: 60*; TAAR1 nonsel count: 29*; TAAR1 antag conf: 41; Ga16 nonsel ag: 11; TAAR1 ag count: 14; rCAG binder conf: 22; DNA CAG counter: 5.3*

Results for CN1CCCN(C(=O)CSc2nnc(-c3cccnc3)n2C2CCCCC2)CC1 ?
rCAG binder: -2

How did COc1ccc(/C=C2/SC(=O)N(NS(=O)(=O)c3ccccc3)C2=S)cc1OC do in these assays?
TAAR1 agonist: 14; NS3 helicase inh: 16; HCV core dimer: -15; rCAG binder: 69*; TAAR1 antag: 63*; TAAR1 nonsel count: 29*; TAAR1 antag conf: 42; Ga16 nonsel ag: 6; TAAR1 ag count: 3; rCAG binder conf: 58*; DNA CAG counter: 23*

What do the screens show for `Cc1cc(C)c2nc(NNC(=O)c3cc(-c4cccs4)nc4ccccc34)sc2c1`?
TAAR1 agonist: 16; NS3 helicase inh: 1; HCV core dimer: 15; rCAG binder: 37*; TAAR1 antag: 56*; TAAR1 nonsel count: 35*; TAAR1 antag conf: 50*; Ga16 nonsel ag: 11; TAAR1 ag count: 9; rCAG binder conf: 42*; DNA CAG counter: 18*

Results for COc1cc2c(c(OC)c1OC)[C@@]1(c3ccccc3)CCCC[C@H]1[C@@H]2NC(=O)C(F)(F)F ?
TAAR1 agonist: 11; rCAG binder: 1; TAAR1 antag: -42

How did O=C(CSc1nnc(-c2ccccn2)n1-c1ccc(Cl)cc1)Nc1ccc2c(c1)OCCO2 do in these assays?
rCAG binder: 5

Results for O=C(CCCN1C(=O)/C(=C\c2cccs2)SC1=S)Nc1cccc(C(=O)O)c1 ?
TAAR1 agonist: 6; NS3 helicase inh: 8; HCV core dimer: -5; rCAG binder: 3; TAAR1 antag: 5

Screens as filed in PubChem.
